According to ChEMBL document CHEMBL1123831, “17-Heteroaroyl esters of corticosteroids. 2. 11 beta-Hydroxy series” (1987):

Columns and labels:
[1] = organism: Mus musculus; assay: Anti-inflammatory potency was measured in mice at 5 hours by modification of the Tonelli croton oil ear assay; assay type: functional
Procedure, shortened: (§1)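 Topical dosing in mice. Compounds at 10^-4% to 10^-6% (w/v) were dissolved in 0.6–0.7% croton oil, in a vehicle of pyridine/water/diethyl ether 20:5:74 (v/v). 10 µL was applied to the inner aspect of both pinnae daily for 5 days. Animals were killed 5 h after the last dose, and 6-mm ear punch biopsies were weighed. Potency was calculated relative to betamethasone 17-valerate from the mean left-plus-right ear punch weights.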

[2] = organism: Mus musculus; assay: Anti-inflammatory potency was measured in mice by modification of the croton oil ear assay; parameters: reference not given here
[3] = organism: Mus musculus; assay: Anti-inflammatory potency was measured in mice at 5 hours by modification of the croton oil ear assay; assay type: functional; procedure, shortened: as §1

## C[C@@H]1C[C@H]2[C@@H]3CCC4=CC(=O)C=C[C@]4(C)[C@@]3(Cl)[C@@H](O)C[C@]2(C)[C@@]1(OC(=O)c1ccco1)C(=O)CF
[1]
  Potency: 1.4
[2]
  Potency: 4.4

## CC(=O)OCC(=O)[C@@]1(OC(=O)c2cccs2)[C@H](C)CC2C3CCC4=CC(=O)C=CC4(C)[C@@]3(F)C(O)CC21C (stereo partly drawn)
[1]
  Potency: 1.6
[2]
  Potency: 2.9

## CC(=O)OCC(=O)[C@@]1(OC(=O)c2ccc(C)s2)[C@H](C)CC2C3CCC4=CC(=O)C=CC4(C)[C@@]3(F)C(O)CC21C (stereo partly drawn)
[1]
  Potency: 2.4
[2]
  Potency: 1.7

## CCC(=O)OCC(=O)[C@@]1(OC(=O)c2ccco2)[C@H](C)CC2C3CCC4=CC(=O)C=CC4(C)[C@@]3(F)C(O)CC21C (stereo partly drawn)
[1]
  Potency: 2.1
[2]
  Potency: 6.8

## COCC(=O)OCC(=O)[C@@]1(OC(=O)c2ccco2)[C@H](C)CC2C3CCC4=CC(=O)C=CC4(C)[C@@]3(F)C(O)CC21C (stereo partly drawn)
[1]
  Potency: 0.8
[2]
  Potency: 3.2

## COCC(=O)OCC(=O)[C@@]1(OC(=O)c2ccco2)[C@H](C)CC2C3CCC4=CC(=O)C=CC4(C)[C@@]3(Cl)C(O)CC21C (stereo partly drawn)
[2]
  Potency: 4.3

## CC(=O)OCC(=O)[C@@]1(OC(=O)c2ccoc2)[C@H](C)CC2C3CCC4=CC(=O)C=CC4(C)[C@@]3(F)C(O)CC21C (stereo partly drawn)
[1]
  Potency: 2.9
[2]
  Potency: 3.2

## C[C@@H]1CC2C3CCC4=CC(=O)C=CC4(C)[C@@]3(Cl)C(O)CC2(C)[C@@]1(OC(=O)c1ccco1)C(=O)CCl (stereo partly drawn)
[1]
  Potency: 1
[2]
  Potency: 6.1

## CC(=O)OCC(=O)[C@@]1(OC(=O)c2ccco2)[C@H](C)CC2C3CCC4=CC(=O)C=CC4(C)[C@@]3(F)C(O)CC21C (stereo partly drawn)
[1]
  Potency: 1.7
[2]
  Potency: 2.2

## C[C@H]1CC2C3CCC4=CC(=O)C=CC4(C)[C@@]3(F)C(O)CC2(C)[C@@]1(OC(=O)c1ccco1)C(=O)CCl (stereo partly drawn)
[1]
  Potency: 0.6
[2]
  Potency: 0.9

## C=C1CC2C3CCC4=CC(=O)C=CC4(C)C3(Cl)C(O)CC2(C)[C@@]1(OC(=O)c1ccco1)C(=O)COC(C)=O (stereo partly drawn)
[1]
  Potency: 2.3
[3]
  Potency: 2.2

## CC(=O)OCC(=O)[C@@]1(OC(=O)c2ccco2)[C@H](C)CC2C3CCC4=CC(=O)C=CC4(C)[C@@]3(Cl)C(O)CC21C (stereo partly drawn)
[1]
  Potency: 1.7
[2]
  Potency: 4.4

## C[C@@H]1CC2C3C[C@H](F)C4=CC(=O)C=CC4(C)[C@@]3(Cl)C(O)CC2(C)[C@@]1(OC(=O)c1ccco1)C(=O)CCl (stereo partly drawn)
[1]
  Potency: 1.1
[2]
  Potency: 5.1

## CC(=O)OCC(=O)[C@@]1(OC(=O)c2ccco2)CCC2C3CCC4=CC(=O)C=CC4(C)C3C(O)CC21C (stereo partly drawn)
[1]
  Potency: 1.3
[2]
  Potency: 0.9

## C=C1CC2C3CCC4=CC(=O)C=CC4(C)[C@@]3(F)C(O)CC2(C)[C@@]1(OC(=O)c1ccco1)C(=O)COC(C)=O (stereo partly drawn)
[1]
  Potency: 0.5
[2]
  Potency: 1.1

## C[C@@H]1CC2C3CCC4=CC(=O)C=CC4(C)[C@@]3(F)C(O)CC2(C)[C@@]1(OC(=O)c1ccoc1)C(=O)CCl (stereo partly drawn)
[1]
  Potency: 1
[2]
  Potency: 1.2

## C=C1CC2C3CCC4=CC(=O)C=CC4(C)C3C(O)CC2(C)[C@@]1(OC(=O)c1ccco1)C(=O)COC(C)=O (stereo partly drawn)
[1]
  Potency: 2.7
[2]
  Potency: 1.2

## CC(=O)OCC(=O)[C@@]1(OC(=O)c2ccco2)[C@@H](C)CC2C3CCC4=CC(=O)C=CC4(C)[C@@]3(F)C(O)CC21C (stereo partly drawn)
[1]
  Potency: 0.5
[2]
  Potency: 0.2

## CC(=O)OCC(=O)[C@@]1(OC(=O)c2ccco2)[C@H](C)CC2C3C[C@H](F)C4=CC(=O)C=CC4(C)C3C(O)CC21C (stereo partly drawn)
[1]
  Potency: 2.7
[2]
  Potency: 2.1

## CCC(=O)OCC(=O)[C@@]1(OC(=O)c2ccco2)[C@H](C)CC2C3CCC4=CC(=O)C=CC4(C)C3C(O)CC21C (stereo partly drawn)
[1]
  Potency: 1.1
[2]
  Potency: 1.5

## C[C@H]1CC2C3CCC4=CC(=O)C=CC4(C)[C@@]3(F)C(O)CC2(C)[C@@]1(OC(=O)c1cccs1)C(=O)CCl (stereo partly drawn)
[1]
  Potency: 1.3
[2]
  Potency: 2.6

## CCCC(=O)OCC(=O)[C@@]1(OC(=O)c2ccco2)[C@H](C)CC2C3CCC4=CC(=O)C=CC4(C)[C@@]3(F)C(O)CC21C (stereo partly drawn)
[1]
  Potency: 1.1

## C[C@@H]1CC2C3CCC4=CC(=O)C=CC4(C)[C@@]3(Cl)C(O)CC2(C)[C@@]1(OC(=O)c1cccs1)C(=O)CCl (stereo partly drawn)
[1]
  Potency: 1.2
[2]
  Potency: 4.5

## C[C@@H]1CC2C3CCC4=CC(=O)C=CC4(C)[C@@]3(F)C(O)CC2(C)[C@@]1(OC(=O)c1ccco1)C(=O)CCl (stereo partly drawn)
[1]
  Potency: 1.6
[2]
  Potency: 2.3

## CCCCC(=O)O[C@]1(C(=O)CO)[C@@H](C)C[C@H]2[C@@H]3CCC4=CC(=O)C=C[C@]4(C)[C@@]3(F)[C@@H](O)C[C@@]21C [BETAMETHASONE VALERATE]
[1]
  Potency: 1
[2]
  Potency: 1
